# RTF Ca sens inh – cardiac RTF calcium sensitivity inhibitors, primary screen, biochemical, IANBD-TnC fluorescence, EC70 calcium; Troponin I, cardiac muscle (Homo sapiens) + Troponin T, cardiac muscle (Homo sapiens) + …; IANBD-labeled cardiac RTF, Ca2+ fluorescence; inhibition, % at 7.15 µM; 340,000 tested, 0.12% active;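 active means inhibition above the mean inhibition of all tested compounds plus 3 SD, cut at about 17% in these data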;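 further: assay run at fixed EC70 calcium of 1.6 mM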
# C-LANA FP – inhibitors of KSHV C-LANA binding to DNA, primary screen, biochemical, fluorescence polarization, FAM-LBS DNA, MBP-C-LANA, single point; Kaposi's sarcoma herpesvirus LANA C-terminal domain (residues 932-1162) DNA binding; 340,000 tested, 0.078% active; inhibition, % at 9 µM;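 active means highest replicate inhibition at or above 60% at 9 µM, even if other replicates fall short; inactive means all replicates below 60% inhibition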
# CAL PDZ FP-1 – CAL PDZ peptide-binding inhibitors, primary screen, biochemical, fluorescence polarization, Cer-tagged CAL PDZ, HTS | inhibition, % at 20 µM | AID 504414, 2011 | purified CAL PDZ, TMR-peptide fluorescence polarization, 1 h | Golgi-associated PDZ and coiled-coil motif-containing protein (Homo sapiens), Q9HD26 | 330,000 tested, 0.02% active;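 active means highest replicate inhibition of at least 40%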
#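 Material: tagged CAL PDZ protein CerCALP, purified; buffer or medium: sodium phosphate/NaCl buffer pH 7.4 with TCEP, IgG, Thesit; also added: fluorescent TMR peptide probe; schedule: 1 h incubation at room temperature before polarization reading; technique: fluorescence polarization from S- and P-plane intensities, G-factor corrected; control set: unlabelled peptide and DMSO controls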
# cardiac RTF act – cardiac RTF calcium sensitivity activators, primary screen, biochemical, IANBD-TnC fluorescence, EC20 calcium | IANBD-labeled TnC RTF fluorescence at EC20 calcium; 0% EC20 calcium, 100% full calcium | activation, % at 7.2 µM | AID 493008, 2010 | 340,000 tested, 0.24% active | Troponin I, cardiac muscle (Homo sapiens) + Troponin T, cardiac muscle (Homo sapiens) + …;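 active means activation above the mean over all tested compounds plus 3 SD, cut at about 30% in these data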;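 further: rise in fluorescence read as greater calcium sensitivity of cardiac thin filaments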
# CAL PDZ FP-2 – untagged CAL PDZ binding inhibitors, primary screen, biochemical, fluorescence polarization, HTS | Golgi-associated PDZ and coiled-coil motif-containing protein (Homo sapiens), Q9HD26 | purified CAL PDZ, TMR-peptide fluorescence polarization, 1 h | inhibition, % at 24.9 µM | 300,000 tested, 0.92% active;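 active means mean inhibition of at least 30% with at least half of replicates also reaching 30%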
# Keap1-Nrf2 PPI – Keap1-Nrf2 protein-protein interaction inhibitors, primary screen, biochemical, fluorescence polarization, single point; Kelch-like ECH-associated protein 1 (Homo sapiens), Q14145; Keap1 Kelch-Nrf2 peptide fluorescence polarization, 1536-well; inhibition, % at 9.4 µM; 340,000 tested, 0.15% active; in the data active means inhibition above about 12%;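 further: human Keap1 Kelch domain with fluorescein labeled Nrf2 9mer peptide probe; higher means more block of Keap1 binding to Nrf2 peptide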
# Target sequence (Q14145 whole entry, looked up, the tested form may be a part): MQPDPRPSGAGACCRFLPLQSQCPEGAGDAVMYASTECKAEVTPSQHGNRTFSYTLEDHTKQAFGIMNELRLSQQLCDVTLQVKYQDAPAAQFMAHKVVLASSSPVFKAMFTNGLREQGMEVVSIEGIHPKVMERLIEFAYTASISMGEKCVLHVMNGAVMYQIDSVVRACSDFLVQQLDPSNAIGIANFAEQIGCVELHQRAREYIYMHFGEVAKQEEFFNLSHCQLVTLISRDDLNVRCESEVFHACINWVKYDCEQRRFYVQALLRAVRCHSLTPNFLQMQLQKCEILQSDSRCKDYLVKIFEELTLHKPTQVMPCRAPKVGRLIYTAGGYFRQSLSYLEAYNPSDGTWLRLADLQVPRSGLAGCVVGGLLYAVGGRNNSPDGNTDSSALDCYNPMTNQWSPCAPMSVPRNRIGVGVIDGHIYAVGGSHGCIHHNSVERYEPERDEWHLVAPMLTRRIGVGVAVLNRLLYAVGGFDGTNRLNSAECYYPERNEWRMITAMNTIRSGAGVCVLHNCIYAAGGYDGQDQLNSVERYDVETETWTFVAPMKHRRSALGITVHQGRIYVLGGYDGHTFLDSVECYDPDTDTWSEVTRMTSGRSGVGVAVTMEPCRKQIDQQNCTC
# Hits are given with their value; i = inactive; nt = no result given; + = active, no number. An excerpt weighted towards active compounds, which were near 1.3% of everything screened.
SMILES,RTF Ca sens inh,C-LANA FP,CAL PDZ FP-1,cardiac RTF act,CAL PDZ FP-2,Keap1-Nrf2 PPI
CC1CN=C(c2ccccc2)O1 (centres undefined),i,i,i,i,i,i
O=[N+]([O-])c1cc(-c2cnc3ccccc3n2)ccc1Oc1ccc(Cl)cc1,i,i,i,i,+,i
C=C(C)CCC(C)N1CCC(n2nccc2NC(=O)CCCc2ccccc2)CC1 (centres undefined),i,i,i,i,42,i
CCNC(=O)CC1C(=O)N(c2ccc(C)cc2)C(=O)N1CCOC (centres undefined),i,i,i,i,i,i
CCC/C(=N\NC(=O)CNC(=O)c1ccc(Cl)cc1)c1ccccc1,i,i,i,i,78.5,i
Cc1ccccc1/C=C/c1cc[n+](C)cc1,i,i,i,i,i,i
NS(=O)(=O)c1cccc(NC(=O)COC(=O)CCC2CCCC2)c1,i,i,i,i,85,i
CC(NC(=O)C(=O)N/N=C\c1ccc([N+](=O)[O-])cc1)c1ccccc1 (centres undefined),i,i,i,i,40,i
CCOc1ccc(CN(C)Cc2cc(=O)oc3c(C)c(C)ccc23)cc1OC,i,i,i,i,nt,i
COC(=O)c1cc(-c2ccccc2)sc1NC(=O)CN1C(=O)c2ccccc2C1=O,i,i,i,i,123,i
COCCN(C(=O)COC(=O)CSc1ccc(Cl)cc1)c1c(N)n(Cc2ccccc2)c(=O)[nH]c1=O,i,i,i,i,i,i
CC(C)CCC(CCN1CCOCC1)c1ccc2c(c1)OCO2 (centres undefined),i,i,i,i,i,i
CCOC(=O)c1cc(-c2csc(N/N=C/c3ccccc3Cl)n2)on1,i,i,i,i,i,i
O=C1CCCCC1Nc1ccc(Br)cc1 (centres undefined),i,i,i,i,i,i
COC(=O)c1ccc(/C=C(\C#N)c2nc3ccccc3s2)cc1,i,i,i,i,i,i
O=C(CN1C(=O)/C(=C/c2ccco2)SC1=S)Nc1ccc(C(=O)O)c(O)c1,i,108,i,i,i,i
COc1ccc(N(CC(=O)Nc2cccc(C)c2)S(=O)(=O)c2ccc(C)cc2)cc1OC,i,i,i,i,i,i
O=C(c1ccccc1C(=O)N1CCN(c2ccccc2)CC1)N1CCN(c2ccccc2)CC1,i,i,nt,32,i,i
CC(=O)N1CCSc2ccc(S(=O)(=O)NCc3ccc(F)cc3)cc21,i,i,i,i,i,i
CN(C)c1ccc(/C=N\Nc2nc(-c3ccccc3)cc(=O)[nH]2)cc1,i,i,i,i,71,i
COc1ccc(OC)c(C(C)NC(=O)C23CC4CC(CC(C4)C2)C3)c1 (centres undefined),i,109,i,i,i,i
COc1cccc(CSc2nnc(-c3ccncc3)n2C)c1,i,i,i,i,40,i
O=[N+]([O-])c1c(Nc2ccccc2O)ccc2nonc12,i,i,i,i,36.1,i
CC(C)C(=O)Nc1nnc(S(=O)(=O)N(C)c2ccc(Cl)cc2)s1,i,i,nt,i,44.9,i
Cc1[nH]c2ccccc2c1/C=C/c1cc[n+](C)cc1,i,i,i,95,i,i
C[C@]12C=CC(=O)C=C1CCC1C2CC[C@@]2(C)C1CCC21OCCO1 (some centres undefined),i,i,i,i,102,i
COc1ccc(C2(c3ccc(OC)cc3)NC(=O)N(CC(=O)NCC(F)(F)F)C2=O)cc1,i,i,i,i,i,i

# Screening data (PubChem BioAssay)
